Results published in ChEMBL document CHEMBL2086239, “Synthesis and biological evaluation of combretastatin-amidobenzothiazole conjugates as potential anticancer agents” (Eur J Med Chem, 2012).
Active and inactive are the calls of the source. No cut-off for these calls is given here.

Columns and labels:
COLO 205 = test: Cytotoxicity against human COLO205 cells after 48 hrs assessed as inhibition of cell growth at 10 uM after 48 hrs by SRB assay relative to control; assay type: functional; conditions: COLO 205, 48 h, read-out: GI
Procedure, shortened: (§1)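 SRB protein assay in DMEM with 10% FBS at 37 °C, 5% CO2, 100% relative humidity. Cells seeded in 96-well plates, incubated 24 h, then exposed to drug at 10 µM for 48 h and processed per standard protocol. Absorbance read at 560 nm; growth percentage calculated for test wells relative to control wells.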

THP-1 = test: Cytotoxicity against human THP1 cells after 48 hrs assessed as inhibition of cell growth at 10 uM after 48 hrs by SRB assay relative to control; assay type: functional; conditions: THP-1, 48 h, read-out: GI; procedure, shortened: as §1
MCF7 [1] = test: Cytotoxicity against human MCF7 cells after 48 hrs assessed as inhibition of cell growth at 10 uM after 48 hrs by SRB assay relative to control; assay type: functional; conditions: MCF7, 48 h, read-out: GI; procedure, shortened: as §1
HEp-2 = test: Cytotoxicity against human Hep2 cells after 48 hrs assessed as inhibition of cell growth at 10 uM after 48 hrs by SRB assay relative to control; assay type: functional; conditions: for inhibition of growth at 10 µM: HEp-2, 48 h, read-out: GI; procedure, shortened: as §1
IMR-32 = test: Cytotoxicity against human IMR32 cells after 48 hrs assessed as inhibition of cell growth at 10 uM after 48 hrs by SRB assay relative to control; assay type: functional; conditions: for inhibition of growth at 10 µM: IMR-32, 48 h, read-out: GI; procedure, shortened: as §1
A549 = test: Cytotoxicity against human A549 cells assessed as inhibition of cell growth at 10 uM after 48 hrs by SRB assay relative to control; assay type: functional; conditions: for inhibition of growth at 10 µM: A549, 48 h, read-out: GI; procedure, shortened: as §1
PC-3 = test: Cytotoxicity against human PC3 cells after 48 hrs assessed as inhibition of cell growth at 10 uM after 48 hrs by SRB assay relative to control; assay type: functional; conditions: PC-3, 48 h, read-out: GI; procedure, shortened: as §1
MCF7 [2] = test: Cell cycle arrest in human MCF7 cells assessed as accumulation at G2/M phase at 4 uM after 24 hrs by FACS analysis (reference value: 34.88%); assay type: functional
MCF7 [3] = test: Cell cycle arrest in human MCF7 cells assessed as accumulation at S phase at 4 uM after 24 hrs by FACS analysis (reference value: 6.79%); assay type: functional
MCF7 [4] = test: Cell cycle arrest in human MCF7 cells assessed as accumulation at G1 phase at 4 uM after 24 hrs by FACS analysis (reference value: 58.33%); assay type: functional
MCF7 [5] = test: Inhibition of microtubule organization in human MCF7 cells at 4 uM after 24 hrs by immunofluorescence analysis; assay type: cell-based
Procedure, shortened: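 MCF-7 cells were grown in DMEM with 10% fetal calf serum and penicillin/streptomycin at 37 °C and 5% CO2. Cells on cover slips were treated for 24 h, then fixed in 4% paraformaldehyde for 20 min. They were permeabilised with 0.2% Triton X-100, held in methanol at 4 °C overnight and blocked with 1% BSA. Staining used anti-α-tubulin (1:100, 2 h RT), FITC secondary and a DAPI/PI mount, with confocal imaging.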

## COc1ccc(/C=C\c2cc(OC)c(OC)c(OC)c2)cc1OCC(=O)Nc1ccc2ncsc2c1
COLO 205
  inhibition of growth at 10 µM: 11%
THP-1
  inhibition of growth at 10 µM: 41%
MCF7 [1]
  inhibition of growth at 10 µM: 19%
HEp-2
  inhibition of growth at 10 µM: 20%
IMR-32
  inhibition of growth at 10 µM: 46%
A549
  growth inhibition (GI): inactive
PC-3
  inhibition of growth at 10 µM: 58%

## CCOc1ccc2nc(NC(=O)COc3cc(/C=C\c4cc(OC)c(OC)c(OC)c4)ccc3OC)sc2c1
MCF7 [2]
  Activity: 37.67%
COLO 205
  inhibition of growth at 10 µM: 45%
THP-1
  inhibition of growth at 10 µM: 37%
MCF7 [3]
  Activity: 13.91%
MCF7 [1]
  inhibition of growth at 10 µM: 35%
HEp-2
  inhibition of growth at 10 µM: 49%
IMR-32
  inhibition of growth at 10 µM: 54%
A549
  inhibition of growth at 10 µM: 27%
PC-3
  inhibition of growth at 10 µM: 37%
MCF7 [4]
  Activity: 48.43%

## COC(=O)Nc1nc2cc(C(=O)c3cccs3)ccc2[nH]1
MCF7 [5]
  inhibition: Active

## COc1ccc(/C=C\c2cc(OC)c(OC)c(OC)c2)cc1OCC(=O)Nc1nc2ccc(Cl)cc2s1
COLO 205
  inhibition of growth at 10 µM: 17%
THP-1
  inhibition of growth at 10 µM: 70%
MCF7 [1]
  inhibition of growth at 10 µM: 21%
HEp-2
  inhibition of growth at 10 µM: 47%
IMR-32
  inhibition of growth at 10 µM: 51%
A549
  growth inhibition (GI): inactive
PC-3
  inhibition of growth at 10 µM: 41%

## COc1ccc(/C=C\c2cc(OC)c(OC)c(OC)c2)cc1OCC(=O)Nc1nc2cc(C)c(C)cc2s1
MCF7 [2]
  Activity: 16.37%
COLO 205
  inhibition of growth at 10 µM: 51%
THP-1
  inhibition of growth at 10 µM: 76%
MCF7 [3]
  Activity: 3.04%
MCF7 [1]
  inhibition of growth at 10 µM: 68%
HEp-2
  inhibition of growth at 10 µM: 23%
IMR-32
  inhibition of growth at 10 µM: 55%
A549
  inhibition of growth at 10 µM: 41%
PC-3
  inhibition of growth at 10 µM: 36%
MCF7 [4]
  Activity: 80.59%

## COc1ccc(/C=C\c2cc(OC)c(OC)c(OC)c2)cc1OCC(=O)Nc1nc2ccc([N+](=O)[O-])cc2s1
COLO 205
  inhibition of growth at 10 µM: 46%
THP-1
  inhibition of growth at 10 µM: 80%
MCF7 [1]
  inhibition of growth at 10 µM: 69%
HEp-2
  growth inhibition (GI): inactive
IMR-32
  inhibition of growth at 10 µM: 88%
A549
  inhibition of growth at 10 µM: 50%
PC-3
  inhibition of growth at 10 µM: 47%

## COc1cccc2c1C(=O)c1c(O)c3c(c(O)c1C2=O)C[C@@](O)(C(=O)CO)C[C@@H]3O[C@H]1C[C@H](N)[C@H](O)[C@H](C)O1 [DOXORUBICIN]
COLO 205
  inhibition of growth at 10 µM: 26%
THP-1
  inhibition of growth at 10 µM: 83%
MCF7 [1]
  inhibition of growth at 10 µM: 45%
HEp-2
  inhibition of growth at 10 µM: 56%
IMR-32
  inhibition of growth at 10 µM: 73%
A549
  inhibition of growth at 10 µM: 52%
PC-3
  inhibition of growth at 10 µM: 75%

## COc1ccc(/C=C\c2cc(OC)c(OC)c(OC)c2)cc1OCC(=O)Nc1nc2ccc(C)cc2s1
MCF7 [2]
  Activity: 42.82%
COLO 205
  inhibition of growth at 10 µM: 33%
THP-1
  inhibition of growth at 10 µM: 27%
MCF7 [3]
  Activity: 15.53%
MCF7 [1]
  inhibition of growth at 10 µM: 57%
HEp-2
  inhibition of growth at 10 µM: 44%
IMR-32
  growth inhibition (GI): inactive
A549
  inhibition of growth at 10 µM: 37%
PC-3
  inhibition of growth at 10 µM: 22%
MCF7 [4]
  Activity: 41.7%

## COc1ccc(/C=C\c2cc(OC)c(OC)c(OC)c2)cc1OCC(=O)Nc1nc2c(C)cccc2s1
MCF7 [2]
  Activity: 28.48%
COLO 205
  inhibition of growth at 10 µM: 24%
THP-1
  inhibition of growth at 10 µM: 19%
MCF7 [3]
  Activity: 3.46%
MCF7 [1]
  inhibition of growth at 10 µM: 29%
HEp-2
  growth inhibition (GI): inactive
IMR-32
  inhibition of growth at 10 µM: 34%
A549
  growth inhibition (GI): inactive
PC-3
  inhibition of growth at 10 µM: 24%
MCF7 [4]
  Activity: 68.06%
